{"source": "ChEMBL document CHEMBL5032534", "about": "“COUPY Coumarins as Novel Mitochondria-Targeted Photodynamic Therapy Anticancer Agents” (J Med Chem, 2021)", "key": {"[1]": {"assay": "Drug uptake in human HeLa cells at 5 uM incubated for 30 mins by confocal microscopic analysis", "format": "ADME, cell-based", "conditions": "0.5 h", "outline": "(§1)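 HeLa cells in high-glucose DMEM with 10% fetal calf serum were seeded on glass-bottom dishes for 24 h, then loaded with compound for 30 min at 37 °C. They were washed three times with DPBS and kept in phenol-red-free low-glucose DMEM. Live cells were imaged by confocal microscopy at 37 °C with 5% CO2, excited at 561 nm, with emission collected from 570 to 670 nm.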"}, "[2]": {"assay": "Drug uptake in mitochondria of human HeLa cells assessed as drug accumulation at 5 uM measured after 30 mins by confocal microscopic analysis", "format": "ADME", "conditions": "0.5 h", "outline": "as §1"}, "[3]": {"assay": "Drug uptake in nucleolus of human HeLa cells assessed as drug accumulation at 5 uM measured after 30 mins by confocal microscopic analysis", "format": "ADME, subcellular", "conditions": "0.5 h", "outline": "as §1"}, "[4]": {"test_system": "HeLa", "assay": "Induction of ROS generation in human HeLa cells assessed as increase in intracellular ROS level at 5 uM incubated for 1 hr in dark followed by irradiation with visible light for 1 hr under hypoxic condition by DCFH-DA staining based flow cytometric analysis", "format": "functional, cell-based", "conditions": "time 2.0 hrs", "outline": "(§2)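 HeLa cells were seeded at 2 × 10^4/well for 24 h under 21% or 2% O2. They were co-treated with 5 μM compound plus a scavenger, which stayed present throughout: NAC 5 mM, NaN3 5 mM, mannitol 50 mM, tiron 5 mM, sodium pyruvate 10 mM or Trolox 0.1 mM. Cells were held 1 h dark, then 1 h under visible light, stained 30 min with 10 μM DCFH-DA, trypsinized and analysed by flow cytometry. At least two independent experiments, n = 3.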"}, "[5]": {"assay": "Drug uptake in human HeLa cells at 0.5 uM incubated for 30 mins by confocal microscopic analysis", "format": "ADME, cell-based", "conditions": "0.5 h", "outline": "as §1"}, "[6]": {"test_system": "HeLa", "assay": "Induction of ROS generation in human HeLa cells at 5 uM incubated for 1 hr in dark followed by irradiation with visible light for 1 hr under hypoxic condition in presence of NaN3 by DCFH-DA staining based flow cytometric analysis", "format": "functional, cell-based", "conditions": "time 2.0 hrs", "outline": "as §2"}, "[7]": {"test_system": "HeLa", "assay": "Effect on cell cycle distribution in human HeLa cells assessed as reduction in G1 phase population at 5 uM preincubated for 30 mins in dark followed by light irradiation for 1 hr by RNase/propidium iodide staining based FACS analysis", "format": "functional", "conditions": "time 1.5 hrs", "outline": "(§3)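 HeLa cells were seeded at 1.5 × 10^5/well and treated for 0.5 h, with or without 1 h visible-light irradiation, followed by 24 h recovery. Cells were fixed in ice-cold 70% ethanol for 1 h and stained with PI (40 μg/mL) plus RNase (1 μg/mL) for 30 min at 310 K. Analysis was by flow cytometry in the FL2-A channel. At least two independent experiments, n = 3.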"}, "[8]": {"test_system": "HeLa", "assay": "Induction of superoxide anion generation in human HeLa cells assessed as increase in DHE fluorescence at 5 uM incubated for 1 hr in dark followed by irradiation with visible light for 1 hr under hypoxic condition in presence of tiron by DHE staining based flow cytometric analysis", "conditions": "time 2.0 hrs"}, "[9]": {"test_system": "HeLa", "assay": "Induction of ROS generation in human HeLa cells at 5 uM incubated for 1 hr in dark followed by irradiation with visible light for 1 hr under hypoxic condition in presence of Trolox by DCFH-DA staining based flow cytometric analysis", "format": "functional, cell-based", "conditions": "time 2.0 hrs", "outline": "as §2"}, "[10]": {"test_system": "HeLa", "assay": "Induction of autophagy in human HeLa cells assessed as increase in MDC-positive autophagic vesicles at 5 uM preincubated for 30 mins followed by light irradiation for 1 hr and further incubated for 6 hrs in drug-free medium by MDC staining based confocal microscopic analysis", "format": "functional, cell-based", "conditions": "time 1.5 hrs", "outline": "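HeLa cells were seeded at 1.5 × 10^4 cells/cm2 in chamber slides and given 0.5 h compound incubation, then 1 h visible-light irradiation. Medium was replaced for a 6 h recovery. Cells were stained with monodansylcadaverine (0.05 mM in PBS, 10 min, 310 K) and imaged by confocal microscopy (ex 405 nm). Vacuoles were counted in at least 10 cells from two experiments. Controls were starvation in EBSS for 2 h and resveratrol 50 μM for 2 h.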"}, "[11]": {"test_system": "HeLa", "assay": "Induction of autophagy in human HeLa cells […] pretreated with wortmannin for 1 hr followed by irradiation schedule for 1 hr by MDC staining based confocal microscopic analysis", "format": "functional"}, "[12]": {"assay": "Drug uptake in nucleolus of human HeLa cells assessed as drug accumulation at 0.5 uM measured after 30 mins by confocal microscopic analysis", "format": "ADME, subcellular", "conditions": "0.5 h", "outline": "as §1"}, "[13]": {"test_system": "HeLa", "assay": "Induction of ROS generation in human HeLa cells at 5 uM incubated for 1 hr in dark followed by irradiation with visible light for 1 hr under hypoxic condition in presence of 5 mM NAC by DCFH-DA staining based flow cytometric analysis", "format": "functional, cell-based", "conditions": "time 2.0 hrs", "outline": "as §2"}, "[14]": {"test_system": "HeLa", "assay": "Effect on cell cycle distribution in human HeLa cells at 5 uM incubated for 30 mins in dark by RNase/propidium iodide staining based FACS analysis", "format": "functional", "outline": "as §3"}, "[15]": {"assay": "Induction of singlet oxygen generation in air-saturated DCM solution assessed as reduction in 1,3-diphenylisobenzofuran absorption irradiated with 505 nanometer green light by DPBF-based assay", "format": "functional"}, "[16]": {"test_system": "HeLa", "assay": "Induction of apoptosis in human HeLa cells assessed as increase in necrotic cells at 5 uM incubated for 30 mins in dark measured after 24 hrs by Annexin V-FITC/ Propidium iodide staining based flow cytometry analysis", "format": "functional, cell-based", "conditions": "time 24.5 hrs", "outline": "(§4)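 HeLa cells were seeded at 1.5 × 10^5/well overnight and treated for 0.5 h, with or without 1 h visible-light irradiation, followed by 24 h recovery. Cells were trypsinized, resuspended in binding buffer, labelled with FITC-Annexin V and propidium iodide for 15 min at room temperature in the dark, and analysed by flow cytometry. Cisplatin (30 μM) served as positive control.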"}, "[17]": {"test_system": "HeLa", "assay": "Induction of ROS generation in human HeLa cells at 5 uM incubated for 1 hr in dark followed by irradiation with visible light for 1 hr under normoxic condition in presence of 5 mM NAC by DCFH-DA staining based flow cytometric analysis", "format": "functional, cell-based", "conditions": "time 2.0 hrs", "outline": "as §2"}, "[18]": {"test_system": "HeLa", "assay": "Induction of mitochondrial membrane potential loss in human HeLa cells at 5 uM measured after 24 hrs by JC-1 dye-based flow cytometric analysis", "format": "functional, cell-based", "outline": "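HeLa cells were seeded at 1.5 × 10^5 in 12-well plates for 24 h and treated for 24 h. Vehicle control held 0.4% DMSO and antimycin A (50 μM) served as positive control. Cells were stained with JC-1 (1 μM, 20 min) and analysed by flow cytometry (10^4 events; ex 488 nm; green 530 nm and red 585 nm channels). At least two independent experiments.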"}, "[19]": {"test_system": "HeLa", "assay": "Induction of ROS generation in human HeLa cells at 5 uM incubated for 1 hr in dark followed by irradiation with visible light for 1 hr under normoxic condition in presence of Trolox by DCFH-DA staining based flow cytometric analysis", "format": "functional, cell-based", "conditions": "time 2.0 hrs", "outline": "as §2"}, "[20]": {"assay": "Drug uptake in mitochondria of human HeLa cells assessed as drug accumulation at 0.5 uM measured after 30 mins by confocal microscopic analysis", "format": "ADME", "conditions": "0.5 h", "outline": "as §1"}, "[21]": {"test_system": "HeLa", "assay": "Induction of apoptosis in human HeLa cells assessed as increase in early apoptotic cells at 5 uM preincubated for 30 mins in dark followed by irradiation for 1 hr and measured after 24 hrs by Annexin V-FITC/ Propidium iodide staining based flow cytometry analysis", "format": "functional, cell-based", "conditions": "time 25.5 hrs", "outline": "as §4"}, "[22]": {"test_system": "HeLa", "assay": "Induction of ROS generation in human HeLa cells at 5 uM incubated for 1 hr in dark followed by irradiation with visible light for 1 hr under hypoxic condition in presence of NaPyr by DCFH-DA staining based flow cytometric analysis", "format": "functional, cell-based", "conditions": "time 2.0 hrs", "outline": "as §2"}}, "note": "Calls of active or inactive are those of the source. The calls are words filed in the database; no cut-off is given here.", "data": [{"smiles": "CCN(CC)c1ccc2c(c1)O/C(=C(/C#N)c1ccncc1)C=C2C", "values": [{"measurement": "Drug uptake", "setting": "[1]", "result": "Active"}, {"measurement": "Drug uptake", "setting": "[2]", "result": "Not Active"}, {"measurement": "Drug uptake", "setting": "[3]", "result": "Active"}]}, {"smiles": "CCN(CC)c1ccc2c(c1)O/C(=C(/C#N)c1cc[n+](C)cc1)C=C2C", "values": [{"measurement": "Activity", "setting": "[4]", "result": "inactive"}, {"measurement": "Drug uptake", "setting": "[5]", "result": "Active"}, {"measurement": "Activity", "setting": "[6]", "result": "Active"}, {"measurement": "Activity", "setting": "[7]", "result": "Active"}, {"measurement": "Activity", "setting": "[8]", "result": "Active"}, {"measurement": "Activity", "setting": "[9]", "result": "Active"}, {"measurement": "Activity", "setting": "[10]", "result": "Active"}, {"measurement": "Activity", "setting": "[11]", "result": "inactive"}, {"measurement": "Drug uptake", "setting": "[12]", "result": "Active"}, {"measurement": "Activity", "setting": "[13]", "result": "inactive"}, {"measurement": "Activity", "setting": "[14]", "result": "inactive"}, {"measurement": "Activity", "setting": "[15]", "result": "Active"}, {"measurement": "Activity", "setting": "[16]", "result": "Active"}, {"measurement": "Activity", "setting": "[17]", "result": "inactive"}, {"measurement": "Activity", "setting": "[18]", "result": "inactive"}, {"measurement": "Activity", "setting": "[19]", "result": "inactive"}, {"measurement": "Drug uptake", "setting": "[20]", "result": "Active"}, {"measurement": "Activity", "setting": "[21]", "result": "Active"}, {"measurement": "Activity", "setting": "[22]", "result": "Active"}]}]}
